Reference: ChEMBL document CHEMBL1133253, “Improved antibacterial activities of coumarin antibiotics bearing 5',5'-dialkylnoviose: biological activity of RU79115” (Bioorg Med Chem Lett, 2000)
In brackets after ≈: the same amount, converted by molar mass.

How the values were obtained:
Format in all cases: functional
Streptococcus sp. [1] = test: In vitro anti-streptococcal activity against Streptococci species [38]* expressed as geometric mean
Staphylococcus sp. [2] = test: Minimum inhibitory concentration evaluated against Staphylococcus species resistant to oxacillin and ofloxacin [47]*
Method in brief: (§1)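 Two-fold agar dilution MIC, in µg/mL, against Staphylococcus panels grouped by resistance phenotype (oxacillin and/or ofloxacin resistant). Per-panel values are reported as the geometric mean and MIC90 across strains; the strain count per panel is given in brackets.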

Streptococcus sp. [3] = test: Minimum inhibitory concentration evaluated against Streptococci species (viridans) [25]*
Mus musculus [4] = test: Minimum inhibitory concentration of the subcutaneously administered compound evaluated against vancomycin resistant Enterococci faecium D3AP9 strain in mice
Enterococcus [5] = test: Minimum inhibitory concentration evaluated against enterococci species resistant to vancomycin and teicoplanin [17]*
Staphylococcus sp. [6] = test: Minimum inhibitory concentration evaluated against Staphylococcus species resistant to ofloxacin [59]*; method in brief: as §1
pneumococci = test: In vitro anti-streptococcal activity against pneumococci resistant to penicillin [29]* expressed as geometric mean
Mus musculus [7] = test: Protective dose of subcutaneously administered compound against intraperitoneally-induced septicaemia model (Staphylococcus aureus HT18) in murine; conditions: sc, read-out: PD50
Method in brief: (§2)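 Murine septicaemia was induced by intraperitoneal infection, and the compound was given subcutaneously. PD50 was derived by probit analysis.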

Streptococcus sp. [8] = test: Minimum inhibitory concentration evaluated against Streptococci species [38]*
Mus musculus [9] = test: Protective dose of subcutaneously administered compound against intraperitoneally-induced septicaemia model (Enterococci faecium D3HT7 strain ) in murine; conditions: sc, read-out: PD50; method in brief: as §2
Mus musculus [10] = test: Protective dose of subcutaneously administered compound against intraperitoneally-induced septicaemia model (Enterococci faecalis D2HT6 strain) in murine; conditions: sc, read-out: PD50; method in brief: as §2
Staphylococcus sp. [11] = test: In vitro anti-staphylococcal activity against Staphylococcus species resistant to ofloxacin [59]* expressed as geometric mean; method in brief: as §1
Mus musculus [12] = test: Minimum inhibitory concentration of the subcutaneously administered compound evaluated against […] A1UC1 strain in mice
Staphylococcus sp. [13] = test: In vitro anti-staphylococcal activity against Staphylococcus species resistant to oxacillin and ofloxacin[47]* expressed as geometric mean; method in brief: as §1
Mus musculus [14] = test: Protective dose of subcutaneously administered compound against intraperitoneally-induced septicaemia model (Staphylococcus aureus GR56 strain resistant to oxacillin) in murine; conditions: sc, read-out: PD50; method in brief: as §2
Mus musculus [15] = test: Minimum inhibitory concentration of the subcutaneously administered compound evaluated against vancomycin resistant Enterococci faecium D3HM4 strain in mice
Mus musculus [16] = test: Protective dose of subcutaneously administered compound against intraperitoneally-induced septicaemia model ([…] B1HT3 strain) in murine; conditions: sc, read-out: PD50; method in brief: as §2
Mus musculus [17] = test: Minimum inhibitory concentration of the subcutaneously administered compound evaluated against vancomycin resistant Enterococci faecium D3HT12 strain in mice
Mus musculus [18] = test: Protective dose of subcutaneously administered compound against intraperitoneally-induced septicaemia model (vancomycin resistant Enterococci faecium D3HM4 strain ) in murine; conditions: sc, read-out: PD50; method in brief: as §2
Mus musculus [19] = test: Minimum inhibitory concentration of the subcutaneously administered compound evaluated against Staphylococcus aureus GR56 strain resistant to oxacillin in mice
Staphylococcus sp. [20] = test: In vitro anti-staphylococcal activity against Staphylococcus species [91]* expressed as geometric mean
Method in brief: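 Two-fold agar-dilution MICs (µg/mL) were run on a panel of staphylococcal isolates and summarised as the geometric mean across strains.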

Enterococcus [21] = test: Minimum inhibitory concentration evaluated against enterococci species susceptible to vancomycin [26]*
Mus musculus [22] = test: Protective dose of subcutaneously administered compound against intraperitoneally-induced septicaemia model (vancomycin resistant Enterococci faecium D3AP9 strain ) in murine; conditions: sc, read-out: PD50; method in brief: as §2
Streptococcus sp. [23] = test: In vitro anti-streptococcal activity against Streptococci species (viridans) [25]* expressed as geometric mean
Mus musculus [24] = test: Minimum inhibitory concentration of the subcutaneously administered compound evaluated against […] B1HT3 strain in mice
Mus musculus [25] = test: Minimum inhibitory concentration of the subcutaneously administered compound evaluated against Enterococci faecium D3HT7 strain in mice
Enterococcus [26] = test: Minimum inhibitory concentration evaluated against enterococci species resistant to vancomycin [65]*
[27] = Minimum inhibitory concentration evaluated against pneumococci resistant to penicillin [29]*
Staphylococcus sp. [28] = test: Minimum inhibitory concentration evaluated against Staphylococcus species [91]*; method in brief: as §1
Mus musculus [29] = test: Minimum inhibitory concentration of the subcutaneously administered compound evaluated against Staphylococcus aureus HT-18 strain in mice
Staphylococcus sp. [30] = test: In vitro anti-staphylococcal activity against Staphylococcus species resistant to oxacillin [66]* expressed as geometric mean; method in brief: as §1
Enterococcus [31] = test: In vitro anti-enterococcal activity against enterococci species susceptible to vancomycin [26]* expressed as geometric mean
Mus musculus [32] = test: Minimum inhibitory concentration of the subcutaneously administered compound evaluated against Enterococci faecalis D2HT6 strain in mice
Enterococcus [33] = test: In vitro anti-enterococcal activity against enterococci species resistant to vancomycin [65]* expressed as geometric mean
Mus musculus [34] = test: Protective dose of subcutaneously administered compound against intraperitoneally-induced septicaemia model ([…] A1UC1 strain) in murine; conditions: sc, read-out: PD50; method in brief: as §2
Mus musculus [35] = test: Protective dose of subcutaneously administered compound against intraperitoneally-induced septicaemia model (vancomycin resistant Enterococci faecium D3HM3 strain ) in murine; conditions: sc, read-out: PD50; method in brief: as §2
Enterococcus [36] = test: In vitro anti-enterococcal activity against enterococci species resistant to vancomycin and teicoplanin [17]* expressed as geometric mean
Mus musculus [37] = test: Protective dose of subcutaneously administered compound against intraperitoneally-induced septicaemia model (vancomycin resistant Enterococci faecium D3HT12 strain ) in murine; conditions: sc, read-out: PD50; method in brief: as §2
Staphylococcus sp. [38] = test: Minimum inhibitory concentration evaluated against Staphylococcus species resistant to oxacillin [66]*; method in brief: as §1

Structure (SMILES): CC(=O)NC[C@H]1CN(c2ccc(N3CCN(C(=O)CO)CC3)c(F)c2)C(=O)O1 [EPEREZOLID]
- GM (Streptococcus sp. [1]): 0.52
- MIC90 (Staphylococcus sp. [2]): 1.2 µg/mL (≈ 3.04 µM)
- MIC90 (Streptococcus sp. [3]): 1.2 µg/mL (≈ 3.04 µM)
- MIC (Mus musculus [4]): 1.2 µg/mL (≈ 3.04 µM)
- MIC90 (Enterococcus [5]): 1.2 µg/mL (≈ 3.04 µM)
- MIC90 (Staphylococcus sp. [6]): 1.2 µg/mL (≈ 3.04 µM)
- GM (pneumococci): 0.25
- ED50 (Mus musculus [7]): 20 mg/kg
- MIC90 (Streptococcus sp. [8]): 0.6 µg/mL (≈ 1.52 µM)
- ED50 (Mus musculus [9]): 3 mg/kg
- ED50 (Mus musculus [10]): 6.4 mg/kg
- GM (Staphylococcus sp. [11]): 0.71
- MIC (Mus musculus [12]): < 0.15 µg/mL
- GM (Staphylococcus sp. [13]): 0.72
- ED50 (Mus musculus [14]): 5 mg/kg
- MIC (Mus musculus [15]): 0.3 µg/mL (≈ 0.761 µM)
- ED50 (Mus musculus [16]): > 50 mg/kg
- MIC (Mus musculus [17]): 0.3 µg/mL (≈ 0.761 µM)
- ED50 (Mus musculus [18]): 27.2 mg/kg
- MIC (Mus musculus [19]): 1.2 µg/mL (≈ 3.04 µM)
- GM (Staphylococcus sp. [20]): 0.74
- MIC90 (Enterococcus [21]): 0.6 µg/mL (≈ 1.52 µM)
- ED50 (Mus musculus [22]): 8.7 mg/kg
- GM (Streptococcus sp. [23]): 0.39
- MIC (Mus musculus [24]): 0.6 µg/mL (≈ 1.52 µM)
- MIC (Mus musculus [25]): 0.6 µg/mL (≈ 1.52 µM)
- MIC90 (Enterococcus [26]): 1.2 µg/mL (≈ 3.04 µM)
- MIC90 [27]: 0.3 µg/mL (≈ 0.761 µM)
- MIC90 (Staphylococcus sp. [28]): 1.2 µg/mL (≈ 3.04 µM)
- MIC (Mus musculus [29]): 0.6 µg/mL (≈ 1.52 µM)
- GM (Staphylococcus sp. [30]): 0.73
- GM (Enterococcus [31]): 0.51
- MIC (Mus musculus [32]): 0.6 µg/mL (≈ 1.52 µM)
- GM (Enterococcus [33]): 0.72
- ED50 (Mus musculus [34]): 22.8 mg/kg
- ED50 (Mus musculus [35]): 2.8 mg/kg
- GM (Enterococcus [36]): 0.43
- ED50 (Mus musculus [37]): 1.5 mg/kg
- MIC90 (Staphylococcus sp. [38]): 1.2 µg/mL (≈ 3.04 µM)
